Activity calls are given as the source filed them. The rule behind the calls is not given here.
Key:
[1] = Inhibition of HCV NS5B RdRp activity transfected in BHK cells at 100 uM after 42 hrs by dual-glo luciferase reporter gene assay relative to control; format: cell-based; details: Hepacivirus hominis
Procedure, shortened: (§1)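 BHK cells stably carrying NS5B plus bicistronic (+)FLuc-(−)UTR-RLuc reporter, grown in DMEM, 10% FBS, 1 mg/mL G418, blasticidin. Seeded 1 × 10^4 cells/well, given 100 μM compound 8 h later, lysed 42 h post-treatment, dual luciferase read. Viability taken as firefly luciferase relative to DMSO controls. NS5B activity taken as percent reduction in RLuc/FLuc ratio versus DMSO. Two independent experiments in duplicate.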

[2] = tested on: Hepacivirus hominis; assay: Inhibition of HCV NS5BCdelta21 RdRp activity at 100 uM after 1 hr by liquid scintillation counting analysis in presence of [alpha-32P]UTP relative to control
Procedure, shortened: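 Template 0.25 μM polyrA/U12, with 25 μM UTP plus [α-32P]UTP. Inhibitor at 100 μM, 1 h, 30 °C. Stopped with cold 5% TCA/0.5 mM pyrophosphate, product filter-captured and counted by scintillation. Background-subtracted, relative to DMSO (100%). At least two independent experiments in duplicate.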

[3] = tested on: Hepatitis C virus; assay: Antiviral activity against Hepatitis C virus subtype 1b infected in human HuH7 cells assessed as inhibition of viral RNA replication at 100 uM after 42 hrs by […] assay relative to control; format: functional, Hepacivirus hominis; details: genotype 1b; for inhibition at 100 µM: Huh-7, 42 h; for inhibition: Hepacivirus hominis, Huh-7
Procedure, shortened: (§2)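 Replicon reporter cells (Huh7/Rep-Feo1b for 1b; Huh7.5-FGR-JC1-Rluc2A for 2a) kept in DMEM, 10% FCS, 0.5 mg/mL G418, 37 °C, 5% CO2. Seeded 1 × 10^4 cells/well, treated 8 h later with 100 μM compound or DMSO for 42 h. Luciferase signal read as percent of DMSO controls. Viability by MTS assay in parental Huh7.5 cells. Average of two independent experiments in duplicate.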

[4] = Cytotoxicity against human Huh7.5 cells assessed as cell viability at 100 uM after 42 hrs by MTS assay; format: cell-based, Huh-7; details: read-out: Activity
[5] = tested on: Hepatitis C virus; assay: Antiviral activity against Hepatitis C virus subtype 2a infected in human Huh7.5 cells assessed as inhibition of viral RNA replication at 100 uM after 42 hrs by […] assay relative to control; format: functional, Hepacivirus hominis; details: genotype 2a; for inhibition at 100 µM: Huh-7, 42 h; for inhibition: Hepacivirus hominis, Huh-7; procedure, shortened: as §2
[6] = Inhibition of HCV NS5BCdelta21 RdRp activity after 1 hr by liquid scintillation counting analysis in presence of [alpha-32P]UTP; design: species or system Hepacivirus hominis
Procedure, shortened: (§3)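 NS5BCΔ21 (300 ng) was incubated 1 h at 30 °C with 0.25 μM polyrA/U12, 25 μM UTP plus [α-32P]UTP and 1.0 mM MnCl2 in 20 mM Tris-HCl pH 7.0 with NaCl, Na glutamate, DTT, BSA, Tween-20, glycerol and RNase inhibitor. Reactions were stopped with cold 5% TCA/pyrophosphate, captured on GF-B filters and scintillation-counted versus a background-subtracted DMSO control. Screening used 100 μM; IC50 came from 8–12-point curves, duplicate, two experiments.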

[7] = Cytotoxicity against BHK cells transfected with HCV NS5B RdRp assessed as cell viability at 100 uM after 42 hrs by luciferase reporter gene assay; format: cell-based, Mesocricetus auratus; details: hamster, read-out: Activity; procedure, shortened: as §1
[8] = Selectivity ratio for Hepatitis C virus subtype 2a infected in human Huh7.5 cells over Hepatitis C virus subtype 1b infected in human HuH7 cells; format: functional, Huh-7
[9] = Inhibition of HCV NS5B RdRp activity; design: species or system Hepacivirus hominis; procedure, shortened: as §3
[10] = Inhibition of 6xHis-tagged HCV NS5B RdRp activity; design: species or system Hepacivirus hominis; procedure, shortened: as §3

IC50 [9]	IC50 [10]	Compound	inhibition [1]	inhibition [2]	inhibition at 100 µM [3]	viability at 42 h, 100 µM [4]	inhibition at 100 µM [5]	IC50 [6]	viability at 42 h, 100 µM [7]	inhibition [3]	inhibition [5]	Selectivity ratio [8]
–	–	O=C1CS/C(=N/c2nnc(-c3ccc(F)cc3)s2)N1	57.9%	76.1%	70%	14%	72.8%	38.6 µM	–	–	–	–
–	–	O=C1N/C(=N\c2nnc(-c3ccc(F)cc3)s2)S/C1=C\c1c(Cl)cccc1Cl	13.6%	74.1%	98.8%	73.2%	98.9%	19.8 µM	72.2%	–	–	–
–	–	O=C1N/C(=N\c2nnc(-c3ccc(F)cc3)s2)S/C1=C\c1ccccc1Cl	61%	53.9%	98%	15.6%	95.3%	64.9 µM	11.4%	–	–	–
–	–	COc1cccc(OC)c1/C=C1\S/C(=N/c2nnc(-c3ccc(F)cc3)s2)NC1=O	inactive	19.7%	87.7%	63%	93.2%	–	73.7%	–	–	–
–	–	O=C1N/C(=N\c2nnc(-c3ccc(Cl)cc3)s2)S/C1=C\c1ccccc1F	65.6%	56.2%	96.4%	13.1%	98.5%	56.2 µM	12.8%	–	–	–
–	–	O=C1N/C(=N\c2nnc(-c3ccc(Cl)cc3)s2)S/C1=C\c1ccccc1Cl	inactive	73.6%	–	0%	–	33.8 µM	0%	inactive	inactive	–
–	–	COc1cccc(OC)c1/C=C1\S/C(=N/c2nnc(-c3ccc(Cl)cc3)s2)NC1=O	–	24.1%	97.7%	80.4%	98.9%	–	87.4%	–	–	–
–	–	Nc1nnc(-c2ccc(F)cc2)s1	9.4%	15.4%	46.8%	18.6%	52.4%	–	–	–	–	–
–	–	Nc1nnc(-c2ccc(Cl)cc2)s1	inactive	16.8%	37.4%	32.4%	72.8%	–	28.6%	–	–	1.6
–	–	O=C1N/C(=N\c2nnc(-c3ccc(Cl)cc3)s2)S/C1=C\c1c(F)cccc1Cl	inactive	60.3%	–	0%	–	45.3 µM	0%	inactive	inactive	–
–	–	O=C1N/C(=N\c2nnc(-c3ccc(Cl)cc3)s2)S/C1=C\c1ccc(F)cc1	inactive	25%	82.2%	64.2%	94.9%	–	73.1%	–	–	–
–	–	O=C(CCl)Nc1nnc(-c2ccc(F)cc2)s1	–	16%	–	84.8%	–	–	98.3%	–	–	–
–	–	O=C1N/C(=N\c2nnc(-c3ccc(Cl)cc3)s2)S/C1=C\c1ccc(Cl)cc1Cl	inactive	25.7%	–	0%	–	–	0%	inactive	inactive	–
–	–	O=C1CS/C(=N/c2nnc(-c3ccc(Cl)cc3)s2)N1	65.7%	74.4%	54.1%	13.3%	89.8%	42.5 µM	15.2%	–	–	1.6
48 µM	–	O=C(NN1C(=O)CSC1c1ccccc1F)c1cc(-c2ccc(F)cc2F)ccc1O (stereo not drawn)	–	–	–	–	–	–	–	–	–	–
–	–	O=C1N/C(=N\c2nnc(-c3ccc(Cl)cc3)s2)S/C1=C\c1ccc([N+](=O)[O-])cc1	–	33%	–	–	–	–	–	–	–	–
–	–	O=C1N/C(=N\c2nnc(-c3ccc(F)cc3)s2)S/C1=C\c1ccccc1F	11%	62.4%	97.4%	59.9%	96.1%	51.1 µM	55.7%	–	–	–
–	–	O=C1N/C(=N\c2nnc(-c3ccc(Cl)cc3)s2)S/C1=C\c1cccc(F)c1	63.1%	65.5%	92.8%	60.3%	95.6%	48.2 µM	58.1%	–	–	–
–	–	O=C1N/C(=N\c2nnc(-c3ccc(F)cc3)s2)S/C1=C\c1ccc([N+](=O)[O-])cc1	7%	24.1%	51.2%	13.9%	50.4%	–	14.6%	–	–	–
–	–	O=C(CCl)Nc1nnc(-c2ccc(Cl)cc2)s1	–	20%	–	81.9%	–	–	98.9%	–	–	–
–	–	O=C1N/C(=N\c2nnc(-c3ccc(F)cc3)s2)S/C1=C\c1c(F)cccc1Cl	–	28.1%	99.4%	74.6%	98.5%	–	89.8%	–	–	–
–	440 nM	O=C1/C(=C/c2ccc(Br)cc2)SC(=S)N1NS(=O)(=O)c1ccccc1	–	–	–	–	–	–	–	–	–	–
–	–	O=C1N/C(=N\c2nnc(-c3ccc(Cl)cc3)s2)S/C1=C\c1c(Cl)cccc1Cl	–	82%	98.5%	76%	98.1%	5.6 µM	94.9%	–	–	–
–	–	O=C1N/C(=N\c2nnc(-c3ccc(F)cc3)s2)S/C1=C\c1cccc(F)c1	85.9%	72%	95.5%	59.7%	98%	34.6 µM	55.1%	–	–	–
–	–	O=C1N/C(=N\c2nnc(-c3ccc(F)cc3)s2)S/C1=C\c1ccc(Cl)cc1Cl	inactive	11.5%	29.4%	4.2%	54.7%	–	0%	–	–	1.6
